Shown are actives, neighbours in structure and some others; about 2.8% of the full set was active somewhere.
pCIP destab: p/CIP protein destabilization | hit rate 0.01% among 290,000 | Q05BA5 | F442A p/CIP-EGFP cells, EGFP fluorescence, 16 h | decrease of EGFP signal, % at 10 µM;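 active means EGFP signal decrease of at least 30% at 10 µM or well 3 SD below plate mean, unless failing retest; inactive means the rest, including hits failing retest or dose response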
AI-2 QS mod: Vibrio harveyi AI-2 quorum sensing modulation; Vibrio harveyi JMH597 AI-2 luminescence/OD600 ratio, 9 h; stronger effect = lower value; strain lacks LuxN and CqsS sensors; 0 = neutral-control median; activity change, % at 7.5 µM; hit rate 0.4% among 300,000; AID 2094; in the data active means activity change below about -75%, passing the limit was not always enough;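 further: luminescence divided by OD600 gain over 9 h not by final OD600 alone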
T cruzi inh: T. cruzi replication inhibition; T. cruzi beta-gal in NIH3T3, luminescence, 90 h; inhibition, % (test concentration not listed); hit rate 1.4% among 300,000; AID 1885;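 active means mean inhibition across valid replicates above about 55%, limit read from the data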;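 further: signal also drops with host cell toxicity which is not excluded here; higher percent means less beta-gal luminescence so fewer parasites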
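Read-out: Parasite load inhibition, % | Test system: Mouse NIH/3T3 fibroblasts infected with β-gal-expressing T. cruzi Tulahuen C4 | Amount: 5,000 cells/well | Medium: DMEM, 2% fetal bovine serum | Signal: GalScreen β-gal luminescence, detergent lysis, 60 min | Timing: 3 h attach, ≥90 h co-culture | Also added: Tulahuen C4 trypomastigotes, 5000/well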
UBC13 inh: human UBC13 polyubiquitination inhibition; P61088; UBC13 polyubiquitin chain formation, TR-FRET; inhibition, % at 20 µM; hit rate 0.47% among 330,000; in the data active means inhibition above about 45%, passing the limit was not always enough
PP1 inh: blocks human PP1-alpha phosphatase, a PP5 counter-screen; P62136; purified PP1alpha, OMFP fluorescence; inhibition, % at 6.7 µM; hit rate 0.9% among 320,000; AID 2235;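 active means inhibition above the mean inhibition of all tested compounds plus 3 SD, computed separately for each screening campaign, cut at about 15% in these data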
PP1 inh confirm: confirmation of human PP1 phosphatase inhibitors | shares compounds with PP1 inh | purified PP1alpha, OMFP substrate fluorescence | inhibition, % at 6.7 µM | hit rate 52% among 1,900 | AID 2358;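 active means mean PP1 inhibition above a set limit taken from the earlier primary screen, cut at about 15% in these data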
PP5 inh counter: PP5 phosphatase inhibition, counter-screen for PP1 inhibitors; shares compounds with PP1 inh; purified PP5c, OMFP fluorescence; inhibition, % at 6.7 µM; hit rate 4% among 1,900; AID 2360;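 active means mean PP5 inhibition over triplicate wells above about 9.5% taken from the earlier PP1 screen, limit read from the data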
Target sequence (P53041 whole entry, looked up): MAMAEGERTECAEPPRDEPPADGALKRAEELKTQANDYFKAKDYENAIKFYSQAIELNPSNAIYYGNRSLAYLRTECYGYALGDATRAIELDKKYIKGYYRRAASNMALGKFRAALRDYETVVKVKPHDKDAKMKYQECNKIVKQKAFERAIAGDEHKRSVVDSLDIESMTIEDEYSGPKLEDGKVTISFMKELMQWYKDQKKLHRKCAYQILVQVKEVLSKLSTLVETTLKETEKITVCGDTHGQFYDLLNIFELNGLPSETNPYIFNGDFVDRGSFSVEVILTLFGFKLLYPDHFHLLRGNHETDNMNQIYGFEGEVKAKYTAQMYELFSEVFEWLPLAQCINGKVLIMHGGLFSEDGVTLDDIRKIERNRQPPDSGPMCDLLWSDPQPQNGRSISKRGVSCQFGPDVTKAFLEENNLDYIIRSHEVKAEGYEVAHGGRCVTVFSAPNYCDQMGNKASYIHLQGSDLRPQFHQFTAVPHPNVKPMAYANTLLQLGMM
Large screens that a line does not name were inactive (follow-up assays come after a bar, where shown).

O=c1nccc(Nc2ccccc2)[nH]1	none
O=[N+]([O-])c1cccc(C(=Nc2ccccc2)NO)c1	none
O=C(NC1CCC(O)CC1)c1cc(Cl)c2c(c1)OCCO2 (stereo unspecified)	none (no result: pCIP destab, AI-2 QS mod, T cruzi inh, PP1 inh)
O=C(Nc1ccccn1)c1ccc([N+](=O)[O-])cc1Cl	none
COc1cc(CN2CCCC(C)C2)ccc1OCc1ccccc1 (stereo unspecified)	none
Cc1ccc(-c2cn(-c3ccccc3)c3[n+]2CCCS3)cc1	none
CCn1cc(C(=O)O)c(=O)c2cc(F)c(N3CCN(C(=O)Nc4ccccc4)CC3)cc21	PP1 inh 18 | PP1 inh confirm inactive | PP5 inh counter inactive
COc1ccc(OC)c(NC(=O)C2C3CCC(O3)C2C(=O)O)c1 (stereo unspecified)	PP1 inh 64 | PP1 inh confirm 22 | PP5 inh counter 27
COc1ccccc1-c1cc(-c2ccccc2)nc(SC(C(N)=O)c2ccccc2)c1C#N (stereo unspecified)	PP1 inh 19 | PP1 inh confirm 27 | PP5 inh counter inactive
C#Cc1ccc([C@H]2C=C(C(=O)N3CCN(Cc4ccccc4)CC3)O[C@@H](OCc3ccc(CO)cc3)C2)cc1	PP1 inh 19 | PP1 inh confirm 20 | PP5 inh counter inactive
Brc1ccc(-c2c[n+]3c(n2-c2ccccc2)SCC3)cc1	none
O=C(Nc1nc(-c2ccccn2)cs1)c1ccc(-c2ccccc2F)o1	PP1 inh 20 (no result: pCIP destab, AI-2 QS mod, T cruzi inh) | PP1 inh confirm 30 | PP5 inh counter 12
CCOC(=O)C1CCCN(Cc2cccc(Cl)c2)C1 (stereo unspecified)	none
O=C(N/N=C/c1cc([N+](=O)[O-])ccc1N1CCCCCC1)c1ccccn1	none
CCOC(=O)c1sc(N2N=C(C)/C(=C\c3ccc(OCC(=O)OC)cc3)C2=O)nc1C	PP1 inh 24 | PP1 inh confirm inactive | PP5 inh counter inactive
CN1CCC(N(C)S(=O)(=O)c2ccc(NC(=O)Cc3ccc(F)cc3)cc2)CC1	none (no result: pCIP destab, AI-2 QS mod, T cruzi inh)
c1ccc(Nc2cccc3ccccc23)cc1	none (no result: pCIP destab, AI-2 QS mod, T cruzi inh, PP1 inh)
CC1(OC(=O)c2cccs2)C(=O)C=C2C=C(c3ccc(C#N)cc3)OC=C2C1=O (stereo unspecified)	PP1 inh 21 (no result: pCIP destab) | PP1 inh confirm inactive | PP5 inh counter inactive
CN(C)c1ccc(-c2cc(O)c3ncccc3c2)cc1	PP1 inh 21 (no result: pCIP destab, AI-2 QS mod, T cruzi inh) | PP1 inh confirm 21 | PP5 inh counter inactive
Cc1ccccc1NC(=O)COC(=O)/C=C/c1cn(-c2ccccc2)nc1-c1cccnc1	PP1 inh 32 | PP1 inh confirm 32 | PP5 inh counter inactive
COc1cc2c(cc1OC)C(c1cc(OC)c(OC)cc1[N+](=O)[O-])N(C(C)=O)CC2 (stereo unspecified)	none
O=C(NCC1CCCO1)c1cc(C(=O)c2ccc(Cl)cc2Cl)c[nH]1 (stereo unspecified)	none
NNC(=O)Cn1c(SCc2ccccc2)nc2ccccc21	PP1 inh 18 | PP1 inh confirm inactive | PP5 inh counter inactive
NC(=O)C1CCN(C(=O)C(Cc2ccccc2)NC(=O)c2ccccc2)CC1 (stereo unspecified)	none (no result: pCIP destab, AI-2 QS mod, T cruzi inh)
O=C(CN1C(=O)NC2(CCOc3ccccc32)C1=O)NCCc1ccc(F)cc1 (stereo unspecified)	none (no result: pCIP destab, AI-2 QS mod, T cruzi inh, PP1 inh)
Cc1ccc(C)c(-c2csc(N/N=C/c3ccco3)n2)c1	none
c1ccc(CCNc2nc(-c3ccccn3)cs2)cc1	PP1 inh 35 | PP1 inh confirm 44 | PP5 inh counter inactive
Cc1cc(C)c2oc(=O)cc(CN3CCN(Cc4ccccc4)CC3)c2c1	none
COc1cccc(N=Nc2ccc3cccnc3c2O)c1	PP1 inh 31 | PP1 inh confirm 25 | PP5 inh counter inactive
O=C(Cn1ncc2c([nH]c3ccccc32)c1=O)NCCc1ccc(Cl)cc1	PP1 inh 18 | PP1 inh confirm 21 | PP5 inh counter inactive
CC(/C=N/NC(=O)c1ccc(Cn2cc([N+](=O)[O-])cn2)o1)=C\c1ccccc1	none
N#Cc1ccc(OCC(=O)NCCCn2ccnc2)cc1	none (no result: pCIP destab, AI-2 QS mod, T cruzi inh, PP1 inh)
Cc1cc2c(s1)c1cnn(CC(=O)NCCc3ccccc3)c(=O)c1n2C	PP1 inh 20 | PP1 inh confirm inactive | PP5 inh counter inactive
Cn1cc(C(=O)N/N=C/c2c(O)ccc3ccccc23)ccc1=O	PP1 inh 27 | PP1 inh confirm 29 | PP5 inh counter inactive

Source: PubChem BioAssay
